Screening results as filed in PubChem BioAssay.
An excerpt weighted towards active compounds, which were near 2.4% of everything screened.
DNMT1 inh: inhibitors of human DNMT1. hit rate 0.83% among 360,000. inhibition (reported as % activation of signal), % at 10 µM. P26358. DNMT1 molecular beacon, Hinp1I cleavage, fluorescence. AID 588458; in the data active = inhibition above about 50%
STEP block: blocks human striatal-enriched tyrosine phosphatase; P54829; hit rate 0.25% among 360,000; recombinant STEP, OMFP fluorogenic substrate, fluorescence; inhibition, % at 20 µM;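 active = inhibition at 20 µM, scaled per plate between control wells, above about 37%, limit read from the data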
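System: STEP (striatal-enriched tyrosine phosphatase) enzyme, cell-free; medium: Bis-Tris pH 6.0 buffer with DTT, detergent; dosing: 20 µM, 1% DMSO; times: reaction 20 min, ambient temperature; detection: fluorescence, 480/540 nm; read-out basis: normalized % inhibition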
NadD block: NadD (S. aureus) enzyme inhibition. purified NadD enzyme, colorimetric absorbance read-out. inhibition, % at 20 µM. hit rate 0.78% among 360,000. AID 602399; in the data active = inhibition above about 26%
Scp1 inh: blocks human Scp-1 phosphatase activity; Q9GZU7; AID 493091; hit rate 0.88% among 340,000; inhibition, % at 20 µM; Recombinant Scp1, phosphopeptide, malachite green phosphate absorbance;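 active = inhibition above about 50% at 20 µM, limit read from the data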
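Times: enzyme reaction 45 min at room temperature, colour 5 min, stabilisation 30 min. Material: SCP-1 catalytic fragment, aa 76-261. Medium: Acidic Tris acetate buffer with magnesium and detergent. Signal: colorimetric free-phosphate detection, absorbance 630 nm. Read-out basis: % inhibition of SCP-1 phosphate liberation. Reagent: Phosphorylated 17-residue peptide substrate.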
LMPTP block: LMPTP (human) inhibition. AID 651560. recombinant LMPTP-A, OMFP fluorogenic substrate, fluorescence intensity. hit rate 0.22% among 360,000. inhibition, % at 20 µM;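 active = compounds that cut the enzyme signal by at least half of the control window in the single-dose screen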
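Test system: LMPTP-A, protein tyrosine phosphatase of low molecular weight; Input: 0.625 nM enzyme; Incubation: 50 min dark incubation at room temperature; Signal: endpoint fluorescence intensity from OMFP dephosphorylation; Read-out basis: % inhibition versus control wells.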
SUMO1-SIM PPI: modulators of human SUMO1-mediated protein-protein interactions. P63165. hit rate 0.33% among 360,000. SUMO1 binding to a labelled peptide, TR-FRET, 1 h. inhibition, % at 20 µM. AID 602429; in the data active = inhibition above about 37%
Scp1 confirm: confirmation of human Scp-1 phosphatase inhibitors | AID 540281 | shares compounds with Scp1 inh | hit rate 61% among 2,500 | inhibition, % at 20 µM | recombinant SCP-1 catalytic domain, phosphate release, malachite green absorbance
Scp-1 MG ctr: colorimetric interference in Scp-1 counter-screen. 2,500 tested, under 10 active. shares compounds with Scp1 inh. apparent inhibition (interference), % at 20 µM. AID 540313. Colorimetric interference counterscreen, malachite green absorbance 630 nm;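 note: compounds added after enzyme reaction finished so only phosphate colour detection is probed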
Scp-1 Tm shift: validation of human Scp-1 inhibitors by thermal shift binding; shares compounds with Scp1 inh; Recombinant SCP1, Sypro Orange thermal shift Tm; thermal shift relative to vanadate control, % at 40 µM; hit rate 25% among 1,500; AID 540329;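 active = substances whose mean melting-temperature shift, as a percentage of the reference inhibitor's shift, reaches about 5.3%, limit read from the data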
Of the large screens only hits and unclear results are named; the others gave an inactive call (follow-up assays come after a bar, where shown).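 Rule for the calls, unless noted: active = inhibition of at least 30% at 20 µM; inactive = the rest.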

CCC1Oc2ccccc2N(CC(=O)NCc2cccs2)C1=O (stereo not given)	none
CCCCN1C(=O)/C(=C/C=C2\Oc3ccccc3N2CC)SC1=S	none
Nn1c(SCC(=O)NC(=O)NCc2ccco2)nnc1-c1ccc(OC(F)F)cc1	Scp1 inh 62.7 | Scp1 confirm 54.1 | Scp-1 MG ctr inactive | Scp-1 Tm shift inactive
CC(C)(C)OC(=O)C[C@@H]1C/C=C\C[C@@H](CC(=O)N[C@@H](CO)Cc2ccccc2)C(=O)NCCOC1=O	none
Cc1c(OC(=O)c2ccc([N+](=O)[O-])cc2)c2c(c[n+]1C)COC(C)(C)OC2	Scp1 inh 67 | Scp1 confirm 79 | Scp-1 MG ctr inactive | Scp-1 Tm shift inactive
Cc1cc(C(=O)COc2ccc3ccc(=O)oc3c2)c(C)n1Cc1cccs1	Scp1 inh 66 | Scp1 confirm 53 | Scp-1 MG ctr inactive | Scp-1 Tm shift inactive
CCCc1cc(=O)oc2cc(OCC(=O)NCc3cccs3)ccc12	none
O=c1[nH]c2cc3c(cc2cc1CN(Cc1cccnc1)Cc1nnnn1Cc1ccco1)OCCO3	Scp1 inh 83.8 | Scp1 confirm inactive | Scp-1 MG ctr inactive
C/C=C/c1ccc2c(c1)O[C@H](CN(C)CC1CCOCC1)[C@@H](C)CN([C@H](C)CO)S2(=O)=O	none (no result: Scp1 inh)
Cc1ccc(C(O)c2ncc(-c3ccc4ccccc4c3)[nH]2)cc1 (stereo not given)	none (no result: Scp1 inh)
CCC1Nc2ncnc(N3CCc4ccccc4C3)c2N(Cc2ccc(Br)cc2)C1=O (stereo not given)	none (no result: Scp1 inh)
CCCCN(CCCC)CCNC(=O)CN1C(=O)COc2ccc(S(=O)(=O)N3CCC(C)CC3)cc21	none
NC(=O)C[n+]1cccc(C(=O)Nc2ccccc2)c1	Scp1 inh 90 | Scp1 confirm inactive | Scp-1 MG ctr inactive
COc1ccc(S(=O)(=O)NCCSC(C)(C)C)c(Cl)c1Cl	Scp1 inh 60.5 | Scp1 confirm 34.0 | Scp-1 MG ctr inactive | Scp-1 Tm shift inactive
CC1(C(O)(C#CC[N+]2(C)CCCCC2)c2ccccc2)CCCC1 (stereo not given)	Scp1 inh 98 | Scp1 confirm 94 | Scp-1 MG ctr inactive | Scp-1 Tm shift inactive
Cc1ccc(NC(=O)c2ccc(-c3nn(C)c(=O)c4ccccc34)cc2)cc1	none
Cc1ccc2nc(SCC(=O)N(CC(C)C)c3c(N)n(Cc4ccccc4)c(=O)[nH]c3=O)[nH]c2c1	Scp1 inh 88.3 | Scp1 confirm inactive | Scp-1 MG ctr inactive
O=C(NNC(=O)c1ccc2ccccc2c1)c1ccc(Cl)c(Cl)c1	Scp1 inh 64 | Scp1 confirm 58 | Scp-1 MG ctr inactive | Scp-1 Tm shift inactive
Cc1cc2nc(C)n(CCCNC(=O)Nc3cccc4ccccc34)c2cc1C	none
O=c1oc2ccc(C#CC3(O)CCCCC3)cc2cc1-n1cc(C2(O)CCCCC2)nn1	none
O=C(CN1C(=O)NC2(CCc3ccccc32)C1=O)Nc1ccc(Cl)cc1F (stereo not given)	none (no result: Scp1 inh)
O=C(COc1ccc(/C=N/NC(=O)c2ccccc2Br)cc1)Nc1ccccc1	none
CCCCCn1c(=O)[nH]c2cc(C(=O)NCCCN3CCCCC3CC)ccc2c1=O (stereo not given)	none
COc1ccc(NC(=O)N(C)C[C@H]2Oc3c(NC(=O)c4ccncc4)cccc3C(=O)N([C@H](C)CO)C[C@@H]2C)cc1	Scp1 inh 61 | Scp1 confirm inactive | Scp-1 MG ctr inactive
